From ChEMBL document CHEMBL1155877, “Design, synthesis, and biological evaluation of 14-substituted aromathecins as topoisomerase I inhibitors” (2008)
Activity calls are given as the source filed them. The calls are words filed in the database; no cut-off is given here.

Assays:
[1] = system: UACC-62; assay: Antiproliferative activity against human UACC62 cells; format: functional
Summary of the method: (§1)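 NCI ~60 human tumor cell line screen. After an initial one-dose test, selected compounds run at five concentrations spanning 10^-8 to 10^-4 M. GI50 reported for selected lines from each subpanel.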

[2] = system: SN12C; assay: Antiproliferative activity against human SN12C cells; format: functional; summary of the method: as §1
[3] = system: HCT-116; assay: Antiproliferative activity against human HCT116 cells; format: functional; summary of the method: as §1
[4] = system: DU-145; assay: Antiproliferative activity against human DU145 cells; format: functional; summary of the method: as §1
[5] = system: OVCAR-3; assay: Antiproliferative activity against human OVCAR-3 cells; format: functional; summary of the method: as §1
[6] = system: SF-539; assay: Antiproliferative activity against human SF539 cells; format: functional; summary of the method: as §1
[7] = system: MDA-MB-435; assay: Antiproliferative activity against human MDA-MB-435 cells; format: functional; summary of the method: as §1
[8] = target: T1, DNA topoisomerase 1 (Homo sapiens) (UniProt P11387); assay: Inhibition of human recombinant topoisomerase 1 assessed as DNA cleavage relative to 1 uM camptothecin
T1 sequence (whole entry): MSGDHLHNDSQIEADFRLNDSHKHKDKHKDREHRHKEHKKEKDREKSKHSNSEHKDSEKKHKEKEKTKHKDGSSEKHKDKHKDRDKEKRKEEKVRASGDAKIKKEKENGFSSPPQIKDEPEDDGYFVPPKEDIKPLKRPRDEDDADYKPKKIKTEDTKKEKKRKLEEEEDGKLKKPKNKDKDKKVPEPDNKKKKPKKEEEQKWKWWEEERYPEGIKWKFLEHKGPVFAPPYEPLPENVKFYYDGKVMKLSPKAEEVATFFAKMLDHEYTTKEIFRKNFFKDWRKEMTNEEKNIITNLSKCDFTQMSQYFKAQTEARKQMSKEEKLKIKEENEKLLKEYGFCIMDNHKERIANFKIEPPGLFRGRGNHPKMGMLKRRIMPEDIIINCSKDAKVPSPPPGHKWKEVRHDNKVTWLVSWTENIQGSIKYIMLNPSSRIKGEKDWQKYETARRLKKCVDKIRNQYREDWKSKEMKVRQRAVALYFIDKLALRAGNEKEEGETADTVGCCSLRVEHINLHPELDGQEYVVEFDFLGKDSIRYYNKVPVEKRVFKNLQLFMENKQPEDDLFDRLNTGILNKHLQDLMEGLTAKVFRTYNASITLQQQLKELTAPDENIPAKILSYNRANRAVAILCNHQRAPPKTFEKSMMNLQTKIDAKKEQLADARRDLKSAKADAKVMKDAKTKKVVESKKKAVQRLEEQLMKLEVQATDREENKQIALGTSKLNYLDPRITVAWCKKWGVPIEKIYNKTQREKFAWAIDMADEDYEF
Summary of the method: (§2)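 Baculovirus-expressed, purified human recombinant top1. Substrate is the 161 bp PvuII/HindIII fragment of pBluescript SK(-), 3'-end labeled at the HindIII site with [α-32P]-dGTP (about 50 000 dpm/reaction). Incubated with drug at 22 °C for 30 min. Products resolved on denaturing 16% polyacrylamide/7 M urea gels and imaged by phosphorimager. Tested at 0.1, 1, 10 and 100 µM.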

[9] = system: HOP-62; assay: Antiproliferative activity against human HOP62 cells; format: functional; summary of the method: as §1
[10] = target: T1, DNA topoisomerase 1 (Homo sapiens); assay: Induction of human recombinant topoisomerase 1-mediated DNA cleavage at 100 uM; summary of the method: as §2
[11] = system: HOP-62; assay: Growth inhibition of human HOP62 cells at 10 uM; format: functional; conditions: pooled result: one value given for 8 cell lines, strains, targets or settings, read-out: GI

`O=c1c2ccccc2cc2n1Cc1c-2nc2ccccc2c1CN1CC[C@H](O)C1` showed a GI50 [1] of 2.7 µM, a GI50 [2] of 16.9 µM and a GI50 [3] of 9 µM. For the same compound, the GI50 [4] was 7 µM, the GI50 [5] was 5.5 µM and the GI50 [6] was 5.4 µM. The GI50 [7] was 10.3 µM, the inhibition [8] was 75% and the GI50 [9] was 28.6 µM.
`CN(C)Cc1c2c(nc3ccccc13)-c1cc3ccccc3c(=O)n1C2` gave a GI50 [1] of over 100 µM, a GI50 [2] of over 100 µM and a GI50 [4] of over 100 µM. For the same compound, the GI50 [5] was over 100 µM, the GI50 [6] was over 100 µM and the GI50 [7] was over 100 µM. For the same compound, the inhibition [8] was 75% and the GI50 [9] was over 100 µM.
In the case of `O=c1c2ccccc2cc2n1Cc1c-2nc2ccccc2c1CCCn1ccnc1`, the GI50 [1] is reported as 1.5 µM, the GI50 [2] is reported as 4.5 µM and the GI50 [3] is reported as 1.6 µM. For the same compound, the GI50 [4] was 3.3 µM, the GI50 [5] was 5 µM and the GI50 [6] was 0.74 µM. For the same compound, the GI50 [7] was 4.2 µM, the inhibition [8] was 75% and the GI50 [9] was 2 µM.
`NCCCc1c2c(nc3ccccc13)-c1cc3ccccc3c(=O)n1C2` was tested, and the inhibition [8] was 20%.
For `O=c1c2ccccc2cc2n1Cc1c-2nc2ccccc2c1CCCNCCO`, the GI50 [1] was 1.8 µM, the Activity [10] was “Active” and the GI50 [2] was 4.1 µM. For the same compound, the GI50 [3] was 1.6 µM, the GI50 [4] was 13.2 µM and the GI50 [5] was 6.3 µM. For the same compound, the GI50 [6] was 12.9 µM, the GI50 [7] was 1.7 µM and the Activity [8] was “Active”. The GI50 [9] was 1.2 µM.
For `O=c1c2ccccc2cc2n1Cc1c-2nc2ccccc2c1CNCCO`, the GI50 [1] was 2.6 µM, the GI50 [2] was 2.7 µM and the GI50 [3] was 3.6 µM. For the same compound, the GI50 [4] was 2.8 µM, the GI50 [5] was 6.3 µM and the GI50 [6] was 3.9 µM. The GI50 [7] was over 100 µM, the inhibition [8] was 75% and the GI50 [9] was 3.5 µM.
`COc1cc2c3c(n(C)c(=O)c2cc1OC)-c1cc2c(cc1C3=O)OCO2` showed a GI50 [1] of 4.2 µM, a GI50 [2] of 68 µM and a GI50 [3] of 35 µM. It also gave a GI50 [4] of 37 µM, a GI50 [6] of 41 µM and a GI50 [7] of 96 µM. It also gave an inhibition [8] of 50% and a GI50 [9] of 1.3 µM.
With `O=c1c2ccccc2cc2n1Cc1c-2nc2ccccc2c1CNCCCn1ccnc1` the GI50 [1] was 6.4 µM, the GI50 [2] was 3.5 µM and the GI50 [3] was 3.2 µM. For the same compound, the GI50 [4] was 3.2 µM, the GI50 [5] was 4.4 µM and the GI50 [6] was 3.8 µM. It also gave a GI50 [7] of 7 µM, an inhibition [8] of 50% and a GI50 [9] of 4.7 µM.
In the case of `O=c1c2ccccc2cc2n1Cc1c-2nc2ccccc2c1CN1CCOCC1`, the inhibition of growth at 10 µM [11] is reported as 14% and the inhibition [8] is reported as 50%.
Work on `CC[C@@]1(O)C(=O)OCc2c1cc1n(c2=O)Cc2cc3ccccc3nc2-1` [CAMPTOTHECIN] yielded a GI50 [1] of 0.01 µM, a GI50 [2] of 0.02 µM and a GI50 [3] of 0.03 µM. For the same compound, the GI50 [4] was 0.01 µM, the GI50 [6] was 0.01 µM and the GI50 [7] was 0.04 µM. The GI50 [9] was 0.01 µM.
`O=c1c2ccccc2cc2n1Cc1c-2nc2ccccc2c1CNCCCN1CCOCC1` gave an inhibition of growth at 10 µM [11] of 25.5%.
Compound `O=c1c2cccc(CO)c2cc2n1Cc1cc3ccccc3nc1-2` has an inhibition [8] of 20%.
With `O=c1c2ccccc2cc2n1Cc1c-2nc2ccccc2c1CCl` the GI50 [1] was over 100 µM, the GI50 [2] was over 100 µM and the GI50 [3] was 43.4 µM. It also gave a GI50 [4] of over 100 µM, a GI50 [5] of over 100 µM and a GI50 [6] of 7.4 µM. For the same compound, the GI50 [7] was over 100 µM, the inhibition [8] was 20% and the GI50 [9] was 26.5 µM.
Compound `O=c1c2ccccc2cc2n1Cc1cc3ccccc3nc1-2` [ROSETTACIN] has a GI50 [2] of over 100 µM, a GI50 [4] of over 100 µM and an inhibition [8] of 50%.
Compound `O=c1c2ccccc2cc2n1Cc1c-2nc2ccccc2c1Cn1ccnc1` has a GI50 [1] of 3.4 µM, a GI50 [2] of 21.5 µM and a GI50 [3] of 13.2 µM. The GI50 [4] was 11.5 µM, the GI50 [5] was 17 µM and the GI50 [6] was 4.7 µM. The GI50 [7] was over 100 µM, the inhibition [8] was 75% and the GI50 [9] was 10 µM.
`COc1cc2cc3n(c(=O)c2cc1OC)Cc1cc2ccccc2nc1-3` [DIMETHOXYAROMATHECIN] showed a GI50 [1] of over 100 µM, a GI50 [2] of over 100 µM and a GI50 [4] of over 100 µM. For the same compound, the GI50 [5] was over 100 µM, the GI50 [6] was over 100 µM and the GI50 [7] was over 100 µM. For the same compound, the inhibition [8] was 20% and the GI50 [9] was over 100 µM.
With `COc1cc2c3c(n(CCCNCCO)c(=O)c2cc1OC)-c1cc2c(cc1C3=O)OCO2` [LMP-744] the GI50 [1] was 0.03 µM, the GI50 [2] was over 0.01 µM and the GI50 [3] was 0.1 µM. For the same compound, the GI50 [4] was over 0.01 µM, the GI50 [5] was 0.5 µM and the GI50 [6] was 0.04 µM. For the same compound, the GI50 [7] was 0.79 µM, the Activity [8] was “Active” and the GI50 [9] was 0.02 µM.
With `CN(C)CCCc1c2c(nc3ccccc13)-c1cc3ccccc3c(=O)n1C2` the inhibition of growth at 10 µM [11] was 21.4% and the inhibition [8] was 75%.
`NCc1c2c(nc3ccccc13)-c1cc3ccccc3c(=O)n1C2` showed a GI50 [1] of 11.7 µM, a GI50 [2] of 2.9 µM and a GI50 [3] of 1.5 µM. The GI50 [4] was 2.8 µM, the GI50 [5] was 2.9 µM and the GI50 [6] was 4.9 µM. It also gave a GI50 [7] of 9.4 µM, an inhibition [8] of 50% and a GI50 [9] of 9.8 µM.
Work on `CN1CCN(Cc2c3c(nc4ccccc24)-c2cc4ccccc4c(=O)n2C3)CC1` yielded a GI50 [1] of over 100 µM, a GI50 [2] of over 100 µM and a GI50 [3] of 1.9 µM. The GI50 [4] was 4.9 µM, the GI50 [6] was 1.8 µM and the GI50 [7] was 2.1 µM. The inhibition [8] was 75% and the GI50 [9] was over 100 µM.
`O=c1c2ccccc2cc2n1Cc1c-2nc2ccccc2c1CCCN1CCOCC1` was tested, and the GI50 [1] was 1.4 µM, the GI50 [2] was 5.9 µM and the GI50 [3] was 3.9 µM. The GI50 [4] was 20.3 µM, the GI50 [5] was 10.6 µM and the GI50 [6] was 3.5 µM. For the same compound, the GI50 [7] was over 100 µM, the inhibition [8] was 50% and the GI50 [9] was 5 µM.
